This is an account of results in ChEMBL document CHEMBL1149755, “Synthesis, physicochemical and anticonvulsant properties of new N-phenylamino derivatives of 2-azaspiro[4.4]nonane- and [4.5]decane-1,3-diones: part V” (Eur J Med Chem, 2008).

Active and inactive are the calls of the source. The rule behind the calls is not given here. Bounds are passed on as bounds.

Series [1] can be described thus: Lipophilicity, log kw of compound by RP-HPLC. Format: physicochemical. In short, it runs like this:
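RP-HPLC on end-capped C18 column, acetonitrile-containing mobile phase at several concentrations; uracil as unretained marker for dead volume; UV detection at 214 nm, room temperature; three measurement sets averaged; log kw obtained by extrapolation of linear log k versus organic modifier fraction (log k = log kw − Sφ).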

Series [2] relates to Mus musculus. In words: Anticonvulsant activity in mouse at 300 mg/kg, ip. Format: functional, organism-based. On the set-up: dose 300 mg/kg. In short, it runs like this:
(§1)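 Phase I screen: intraperitoneal injection into mice as suspension in 0.5% methylcellulose at 30, 100 and 300 mg/kg; MES, subcutaneous pentylenetetrazole and rota-rod minimal motor impairment assessed at 0.5 h and 4 h after dosing (2 h also reported for some MES readings). Value is minimum dose showing activity or toxicity.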

Series [3] has as its system Mus musculus. Briefly: Anticonvulsant activity in ip dosed mouse after 4 hrs by maximal electroshock test. In kind it is functional. The essentials:
as §1
On the technique in general: In the maximal electroshock model the usual endpoint is tonic extension of the hind limbs.

The subject of series [4] is Mus musculus. In words: Neurotoxicity in ip dosed mouse after 4 hrs by rotarod test. Format: toxicity, organism-based. Particulars: in vivo. In short, it runs like this:
as §1
Background: The rotarod test checks motor coordination on a turning rod.

Series [5] has as its system Mus musculus. In words: Anticonvulsant activity in ip dosed mouse after 2 hrs by maximal electroshock test. Format: functional. In short, it runs like this:
as §1

The subject of series [6] is Mus musculus. In words: Neurotoxicity in ip dosed mouse after 0.5 hrs by rotarod test. Format: toxicity, organism-based. Particulars: in vivo. The essentials:
as §1

Series [7] concerns Mus musculus. In words: Anticonvulsant activity in ip dosed mouse after 0.5 hrs by subcutaneous pentylenetetrazole test. Format: functional. In short, it runs like this: as §1
The species entered for series [8] is Rattus norvegicus. In words: Displacement of [3H]muscimol from GABAA receptor in rat brain cortex. Format: tissue-based. In short, it runs like this:
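Rat brain membranes washed repeatedly in ice-cold 50 mM Tris-HCl pH 7.4, stored at −20 °C at least 18 h; incubated 10 min at 0 °C with 3 nM [3H]muscimol (stock) and eight test concentrations 10^-11–10^-4 M; nonspecific binding with GABA; filtration, scintillation counting, duplicates, iterative curve fitting.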
A general note: Displacement assays read how much labelled ligand stays bound in the presence of the test substance.

For series [9], the system named is Mus musculus. Briefly: Anticonvulsant activity in ip dosed mouse after 0.5 hrs by maximal electroshock test. In kind it is functional. In short, it runs like this: as §1
Series [10] concerns Mus musculus. In words: Anticonvulsant activity in mouse at 100 mg/kg, ip. In kind it is functional, organism-based. On the set-up: dose 100 mg/kg. In short, it runs like this: as §1
Series [11] relates to Rattus norvegicus. In words: Neurotoxicity in rat at 30 mg/kg, po after 0.25 hrs by rotarod test. In kind it is toxicity, organism-based. On the set-up: dose 30 mg/kg, route oral. The following applies: in vivo. In short, it runs like this: (§2)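 Phase VIa: oral administration to rats, four animals, fixed 30 mg/kg; MES protection and rota-rod neurotoxicity read at 0.25, 0.5, 1, 2 and 4 h post dose. Reported as number of animals protected (or showing toxicity) over number tested.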

Series [12] relates to Rattus norvegicus. In words: Neurotoxicity in rat at 30 mg/kg, po after 0.5 hrs by rotarod test. Format: toxicity, organism-based. Set-up: dose 30 mg/kg, route oral. The following applies: in vivo. The essentials: as §2
The test system of series [13] is Rattus norvegicus. Briefly: Neurotoxicity in rat at 30 mg/kg, po after 1 hr by rotarod test. In kind it is toxicity, organism-based. Set-up: dose 30 mg/kg, route oral. Particulars: in vivo. In short, it runs like this:
as §2

Series [14] has as its system Rattus norvegicus. Briefly: Neurotoxicity in rat at 30 mg/kg, po after 2 hrs by rotarod test. Format: toxicity, organism-based. On the set-up: dose 30 mg/kg, route oral. The following applies: in vivo. The essentials:
as §2

Series [15] relates to Rattus norvegicus. In words: Neurotoxicity in rat at 30 mg/kg, po after 4 hrs by rotarod test. Format: toxicity, organism-based. On the set-up: dose 30 mg/kg, route oral. Particulars: in vivo. In short, it runs like this:
as §2

Series [16] concerns Rattus norvegicus. In words: Anticonvulsant activity in po dosed rat after 2 hrs by maximal electroshock test. Format: functional. In short, it runs like this: (§3)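 Phase II quantification in rats after oral dosing: median effective dose in MES and scPTZ seizure tests determined at the previously estimated time of peak effect, 2 h.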
Series [17] deals with Rattus norvegicus. In words: Anticonvulsant activity in po dosed rat after 2 hrs by subcutaneous pentylenetetrazole test. In kind it is functional. In short, it runs like this:
as §3

For series [18], the system named is Mus musculus. Briefly: Toxicity in mouse at 30 mg/kg, ip. In kind it is organism-based. On the set-up: dose 30 mg/kg, route intraperitoneal. Particulars: in vivo. The essentials: as §1
Series [19] has as its system Mus musculus. In words: Anticonvulsant activity in ip dosed mouse after 4 hrs by subcutaneous pentylenetetrazole test. In kind it is functional. The essentials:
as §1

In series [1], `O=C1CC(C2CCCCC2)C(=O)N1Nc1ccc(Cl)cc1Cl` (stereo unspecified) showed a logKw of 2.896. The result in the series on Mus musculus [2] was inactive.
Consider `CC1CCCCC12CC(=O)N(Nc1ccc(Br)cc1)C2=O` (stereo unspecified), for which the Activity with Mus musculus [3] was determined as 300 mg/kg; in the series with Mus musculus [4], 300 mg/kg; with Mus musculus [5], 100 mg/kg. The compound also gave a logKw in series [1] of 2.561. The result with Mus musculus [2] was Active.
Turning to `CC1CCCC2(CC(=O)N(Nc3ccc(Cl)cc3Cl)C2=O)C1` (stereo unspecified), in series [1], the logKw was found to be 2.976. In addition, the result with Mus musculus [2] was inactive.
In series [1], `O=C1CC2(CCCCC2)C(=O)N1Nc1ccccc1Cl` came in with a logKw of 2.322. For the same compound, the result in the series on Mus musculus [2] was inactive.
Compound `CC1CCC2(CC1)CC(=O)N(Nc1ccc(Cl)cc1Cl)C2=O` (stereo unspecified) registered a Minimum neurotoxic dose in the series on Mus musculus [6] of 100 mg/kg. The same compound registered an Activity with Mus musculus [4] of 100 mg/kg. Also, the logKw in [1] was found to be 2.977. For the same compound, the outcome in the series with Mus musculus [2] was inactive.
Take `O=C1CC2(CCCC2)C(=O)N1Nc1ccc(Br)cc1`: the values for the Activity with Mus musculus [3], in the series with Mus musculus [7] and with Mus musculus [5] were 300 mg/kg, 300 mg/kg and 100 mg/kg, respectively. The compound also yielded a Minimum neurotoxic dose in the series with Mus musculus [6] of 100 mg/kg. Further, in series [1], the logKw came out at 2.115. In the series on Mus musculus [2], the outcome was Active. Further, in the series listed under Rattus norvegicus [8], the outcome was inactive.
Turning to `CC1CCCCC12CC(=O)N(Nc1ccc(Cl)cc1Cl)C2=O` (stereo unspecified), the Activity in the series with Mus musculus [3] and in the series with Mus musculus [7] was 300 mg/kg in each case. The logKw in series [1] amounted to 2.847. For the same compound, in the series with Mus musculus [2], the result was Active.
As to `O=C1CC2(CCCC2)C(=O)N1Nc1ccc(Cl)cc1Cl`, the Activity in the series with Mus musculus [9] was 100 mg/kg; with Mus musculus [3], 300 mg/kg; with Rattus norvegicus [11], “Non-toxic”; in the series on Rattus norvegicus [12], “Non-toxic”; in the series on Rattus norvegicus [13], “Non-toxic”; in the series on Rattus norvegicus [14] it was “Non-toxic”. Also, the Activity entry with Rattus norvegicus [15] is “Non-toxic”. The compound further displayed a Minimum neurotoxic dose in the series on Mus musculus [6] of 300 mg/kg. For the same compound, the outcome with Mus musculus [10] was Active. In addition, the logKw in series [1] amounted to 2.419. Besides, the ED50 with Rattus norvegicus [16] is more than 180 mg/kg; in the series with Rattus norvegicus [17], more than 125 mg/kg. Moreover, the TD50 with Rattus norvegicus [16] and in the series with Rattus norvegicus [17] was more than 250 mg/kg each time. Besides, in the series filed under Rattus norvegicus [8], the result was inactive.
The compound `O=C1CC(C2CCCCC2)C(=O)N1Nc1ccccc1Cl` (stereo unspecified) came in with a logKw in series [1] of 2.536. In addition, in the series with Mus musculus [2], the result was inactive.
Take `O=C1CC2(CCCCC2)C(=O)N1Nc1ccc(Br)cc1`: the Activity is 100 mg/kg in the series on Mus musculus [3] and “Toxic” in the series with Mus musculus [18]. The Minimum neurotoxic dose with Mus musculus [6] came out at 30 mg/kg. Also, the result in the series on Mus musculus [10] was Active. The compound also showed a logKw in [1] of 2.337. In addition, the result in the series filed under Rattus norvegicus [8] was inactive.
Regarding `CC1CCCCC12CC(=O)N(Nc1ccccc1Cl)C2=O` (stereo unspecified), in the series on Mus musculus [6], the Minimum neurotoxic dose was determined as 100 mg/kg. In series [1], this compound showed a logKw of 2.515. Besides, the outcome in the series with Mus musculus [2] was inactive.
Turning to `O=C1CC2(CCCCC2)C(=O)N1Nc1ccc(Cl)cc1Cl`, the Activity was 100 mg/kg with Mus musculus [3]; 300 mg/kg with Mus musculus [19]; “Non-toxic” with Rattus norvegicus [11]; “Non-toxic” in the series with Rattus norvegicus [12]; “Non-toxic” with Rattus norvegicus [13]; “Non-toxic” in the series on Rattus norvegicus [14]. The Activity result in the series with Rattus norvegicus [15] is given as “Non-toxic”. Moreover, the outcome in the series with Mus musculus [10] was Active. In [1], this compound had a logKw of 2.634. In addition, the outcome in the series filed under Rattus norvegicus [8] was inactive.
Turning to `O=C1CC2(CCCC2)C(=O)N1Nc1ccccc1Cl`, the Activity in the series with Mus musculus [9] is 300 mg/kg; in the series with Mus musculus [7] it was 300 mg/kg; in the series on Rattus norvegicus [11] it was “Non-toxic”; with Rattus norvegicus [12], “Non-toxic”; in the series on Rattus norvegicus [13], “Non-toxic”; in the series with Rattus norvegicus [14] it was “Non-toxic”. Further, the Activity result in the series with Rattus norvegicus [15] was “Non-toxic”. Moreover, the logKw in series [1] came to 2.095. Moreover, the outcome in the series with Mus musculus [2] was Active.

A word on the ED50: it is the dose at which the effect has come halfway, by size or by number of responders. Read a high ED50 as weaker potency.
